Data: article PMC3663483 (Nature, 2012)

Legend:
[1] = system: Pten^L/L prostate cancer mouse model; format: in vivo; conditions: Pten L/L mice; for apoptosis in prostate / cell proliferation in prostate: INK128 1 mg/kg or RAD001 10 mg/kg daily gavage
Outline: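 PtenL/L mice aged nine or twelve months were given daily oral gavage; vehicle was 5% polyvinylpropyline, 15% NMP, 80% water. Body weight was taken every 3 days for toxicity. In the 28-day study, prostates were MRI-imaged at 14 T on days 0 and 28. Prostates and lymph nodes were formalin-fixed and cut as 5 μm paraffin sections. Nodes were stained for CK8 and androgen receptor, and metastasis areas were measured.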

[2] = system: 4EBP1 and p70S6K1/2 phosphorylation; assay: Preclinical trial in Pten L/L mice: mTOR effector phosphorylation; format: in vivo, mouse; conditions: INK128 1 mg/kg or RAD001 10 mg/kg daily gavage
Outline: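 Nine- and twelve-month-old PtenL/L mice were dosed daily by oral gavage, with vehicle 5% […], 15% NMP, 80% water. Whole prostates were removed, microdissected, frozen in liquid nitrogen and pulverised. Protein lysates were immunoblotted with antibodies to phospho-4EBP1 T37/46, 4EBP1, phospho-p70S6K T389, phospho-rpS6 S240/244 and rpS6.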

[3] = system: GFP-labelled PC3 cells; assay: Real-time imaging of cell migration; format: cell-based, human; conditions: starting at 6 h of treatment
Outline: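 GFP-labelled PC3 cells were plated on poly-D-lysine-coated chamber slides and left to adhere for 24 h. Wells were then scratch-wounded. Wide-field fluorescence time-lapse was run under CO2 and temperature control, with DIC and GFP frames every 2 min. Cell centroids were tracked manually to give xy paths, velocity and distance. Analysis covered hours 3–4 and 6–7 of treatment, with 34 cells per condition and ANOVA.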

[4] = system: multiple cancer cell lines; assay: Apoptosis analysis; format: cell-based, human
Outline: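 LNCaP and A498 cells, after treatment, were labelled with Annexin V-FITC and propidium iodide per kit instructions. Annexin/PI staining was acquired by flow cytometry to score apoptotic cells.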

[5] = system: mTOR effectors 4EBP1, p70S6K1/2 and AKT; assay: Western blot of downstream mTOR effectors in PC3 cells; format: cell-based, human; conditions: PP242 2.5 μM, rapamycin 50 nM, 3-h treatment
[6] = system: PC3 human prostate cancer cells; assay: Ribosome profiling of PC3 cells; format: cell-based; conditions: 3 h, rapamycin 50 nM
[7] = system: Jurkat lymphoid cell line; conditions: cited from earlier work

SMILES	apoptosis in prostate [1]	cell proliferation in prostate [1]	regression of PIN lesions ([1]; RAD001 10 mg/kg daily gavage)	4EBP1 and p70S6K1/2 phosphorylation [2]	cancer cell migration [3]	decrease in prostatic intraepithelial neoplasia (PIN) lesions ([1]; INK128 1 mg/kg daily gavage)	prostate cancer volume ([1]; INK128 1 mg/kg daily gavage, MRI day 0 and day 28)	programmed cell death [4]	activity of downstream mTOR effectors 4EBP1, p70S6K1/2 and AKT [5]	effect on gene expression by ribosome profiling [6]	sensitivity to rapamycin treatment [7]
CO[C@H]1C[C@@H]2CC[C@@H](C)[C@@](O)(O2)C(=O)C(=O)N2CCCC[C@H]2C(=O)O[C@H]([C@H](C)C[C@@H]2CC[C@@H](OCCO)[C@H](OC)C2)CC(=O)[C@H](C)/C=C(\C)[C@@H](O)[C@@H](OC)C(=O)[C@H](C)C[C@H](C)/C=C/C=C/C=C/1C [RAD001]	no significant effect	limited decrease	only partial regression	only decreased p70S6K1/2 phosphorylation levels							
CC(C)n1nc(-c2ccc3oc(N)nc3c2)c2c(N)ncnc21 [INK128]	tenfold increase	decreased proliferation		completely restored to wild-type levels	inhibits cancer cell migration	50%	marked reduction	induced programmed cell death			
CO[C@H]1C[C@@H]2CC[C@@H](C)[C@@](O)(O2)C(=O)C(=O)N2CCCC[C@H]2C(=O)O[C@H]([C@H](C)C[C@@H]2CC[C@@H](O)[C@H](OC)C2)CC(=O)[C@H](C)/C=C(\C)[C@@H](O)[C@@H](OC)C(=O)[C@H](C)C[C@H](C)/C=C/C=C/C=C/1C [rapamycin]									only blocks p70S6K1/2 activity	did not markedly affect gene expression	particularly sensitive
